This note sets out measurements from ChEMBL document CHEMBL3352217, “Expanding the results of a high throughput screen against an isochorismate-pyruvate lyase to enzymes of a similar scaffold or mechanism” (Bioorg Med Chem, 2014).

The nature of experiment [1]: Inhibition of Pseudomonas aeruginosa PAO1 PchB expressed in Escherichia coli BL21(DE3) using isochorismate as substrate assessed as pyruvate production after 10 mins by microplate reader analysis. In outline:
(§1)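 Pyruvate output at 25 °C, with PchB at 50 nM in 50 mM potassium phosphate pH 8 started with isochorismate, or Irp9 at 200 nM started with chorismate. Substrate was above the 10 µM Km and inhibitor was varied. Samples taken at 2-min points were quenched in 0.25 g/L DNPH in 1 M HCl and held 10 min at 37 °C. NaOH was added and A515 read, converted to pyruvate by standard curve. Runs were in triplicate, giving IC50.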

Experiment [2] is described as follows: Inhibition of Pseudomonas aeruginosa PAO1 PchB expressed in Escherichia coli BL21(DE3) using isochorismate as substrate assessed as salicylate production by fluorescence spectrometry. In outline:
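Untagged PchB at 50 nM in 50 mM potassium phosphate pH 8. […] Initial velocities at 25 °C were taken from salicylate fluorescence (ex 310/em 430 nm) over 120 s of the linear phase. IC50 came from dose-response percent inhibition.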

Experiment [3] addresses T1, Bifunctional chorismate mutase/prephenate dehydratase (Escherichia coli (strain K12), UniProt P0A9J8).
T1 sequence (P0A9J8 whole entry): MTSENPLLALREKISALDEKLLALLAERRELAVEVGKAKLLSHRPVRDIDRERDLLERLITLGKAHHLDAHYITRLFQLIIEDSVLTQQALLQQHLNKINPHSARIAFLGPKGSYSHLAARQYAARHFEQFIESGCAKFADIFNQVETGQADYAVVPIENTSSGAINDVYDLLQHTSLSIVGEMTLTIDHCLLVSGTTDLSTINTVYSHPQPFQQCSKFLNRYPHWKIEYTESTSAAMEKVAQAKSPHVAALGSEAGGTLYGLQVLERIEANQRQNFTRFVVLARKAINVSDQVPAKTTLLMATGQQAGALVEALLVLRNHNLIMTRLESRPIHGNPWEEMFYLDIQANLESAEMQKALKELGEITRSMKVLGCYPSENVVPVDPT
The experiment can be described thus: Inhibition of Escherichia coli K-12 EcCM expressed in Escherichia coli BL21 Star (DE3) pLysS using chorismate as substrate assessed as disappearance of chorismate by stopped-flow analysis. In outline:
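His-tagged EcCM domain was Ni-affinity and size-exclusion purified. Post-mixing concentrations were 500 nM enzyme, chorismate at Km (600 µM) and inhibitor 0–500 µM. Rate was the A310 decrease over 30 s, in triplicate, giving IC50.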

The target in experiment [4] is T2, Salicylate synthetase, Irp9 (Yersinia enterocolitica, UniProt Q9X9I8).
T2 sequence (Q9X9I8 whole entry): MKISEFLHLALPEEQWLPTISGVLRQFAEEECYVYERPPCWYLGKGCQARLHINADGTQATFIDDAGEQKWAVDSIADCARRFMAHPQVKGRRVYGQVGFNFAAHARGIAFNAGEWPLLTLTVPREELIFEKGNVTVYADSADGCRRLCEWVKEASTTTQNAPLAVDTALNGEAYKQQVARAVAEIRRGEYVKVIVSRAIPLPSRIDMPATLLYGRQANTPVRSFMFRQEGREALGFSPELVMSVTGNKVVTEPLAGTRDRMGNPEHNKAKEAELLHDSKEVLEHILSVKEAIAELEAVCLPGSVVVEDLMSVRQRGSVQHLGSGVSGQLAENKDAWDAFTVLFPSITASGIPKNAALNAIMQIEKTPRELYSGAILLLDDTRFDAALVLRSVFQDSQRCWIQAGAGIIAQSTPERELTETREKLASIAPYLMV
Nature of the experiment: Inhibition of Yersinia enterocolitica Irp9 using chorismate as substrate assessed as salicylate production by fluorescence spectrometry. In outline: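 Irp9 at 100 nM in 50 mM Tris-HCl pH 7.5, 10 mM MgCl2, 10% glycerol. Reaction was started with chorismate, with inhibitor concentration varied. Initial velocities at 25 °C were taken from salicylate fluorescence (ex 310/em 430 nm) over 120 s of the linear phase. IC50 came from the dose-response.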

The target in experiment [5] is T2, Salicylate synthetase, Irp9. The experiment can be described thus: Inhibition of Yersinia enterocolitica Irp9 using chorismate as substrate assessed as pyruvate production after 10 mins by microplate reader analysis. The procedure, abridged: as §1
Experiment [6] in a line: Inhibition of Pseudomonas aeruginosa PAO1 PchB.
A further experiment relates to Escherichia coli. The experiment can be described thus: Ratio of I50 to Km for Escherichia coli Chorismate mutase. The procedure, abridged:
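N-His-tagged E. coli chorismate mutase domain (PheA), 500 nM. Chorismate at its Km (600 µM), inhibitor 0–500 µM, all post-mixing. Initial rates from A310 decrease over 30 s, in triplicate. I50 is the concentration giving 50% inhibition at substrate = Km, divided by Km.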

For experiment [7], the system named is Pseudomonas aeruginosa. Nature of the experiment: Antimicrobial activity against Pseudomonas aeruginosa PAO1 PvdA deletion mutant after 24 hrs by microplate reader analysis in presence of 5 uM FeCl3. Format: functional, organism-based. As to conditions: PAO1, 24 h. In outline:
(§2)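 Overnight LB cultures were diluted to OD600 0.5 in PMH-D medium. Cells were added to PMH-D containing FeCl3, either 5 µM (iron-limited) or 200 µM (iron-rich), with inhibitor at 0–5 mM (DMSO vehicle). Plates were shaken at 37 °C for 24 h. Cells were then pelleted, the medium was removed, and cells were resuspended in LB. A600 was read. Growth was normalized to no-inhibitor cultures to give EC50.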

Experiment [8] in a line: Competitive inhibition of Pseudomonas aeruginosa PAO1 PchB expressed in Escherichia coli BL21(DE3) using isochorismate as substrate. In outline:
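Untagged PchB at 50 nM final, in 50 mM potassium phosphate pH 8 (plus 1 mM TCEP for stopped-flow runs), at 25 °C. Isochorismate was varied up to 75 µM and inhibitor up to 1.5 µM. Salicylate formation was followed by fluorescence (excitation 310 nm; emission 430 nm or 360 nm cutoff) as linear initial velocities, over 120 s on a cuvette fluorimeter or 30 s by stopped-flow.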

Another experiment concerns Yersinia enterocolitica. Nature of the experiment: Antimicrobial activity against Yersinia enterocolitica ATCC 9610 after 24 hrs by microplate reader analysis in presence of 5 uM FeCl3. The class given is functional, organism-based. As to conditions: ATCC 9610, 24 h. The procedure, abridged: as §2
Experiment [9] deals with Pseudomonas aeruginosa. The experiment can be described thus: Antimicrobial activity against Pseudomonas aeruginosa PAO1 PchE deletion mutant after 24 hrs by microplate reader analysis in presence of 200 uM FeCl3. The class given is functional, organism-based. The procedure, abridged: as §2
The test system of experiment [10] is Pseudomonas aeruginosa. The experiment can be described thus: Antimicrobial activity against wild-type Pseudomonas aeruginosa PAO1 after 24 hrs by microplate reader analysis in presence of 5 uM FeCl3. Format: functional, organism-based. As to conditions: PAO1, 24 h. The procedure, abridged: as §2
In experiment [11] the test system is Pseudomonas aeruginosa. The experiment can be described thus: Antimicrobial activity against Pseudomonas aeruginosa PAO1 PvdA deletion mutant after 24 hrs by microplate reader analysis in presence of 200 uM FeCl3. Format: functional, organism-based. In outline:
as §2

The target in experiment [12] is T1, Bifunctional chorismate mutase/prephenate dehydratase. The experiment can be described thus: Competitive inhibition of Escherichia coli K-12 EcCM expressed in Escherichia coli BL21 Star (DE3) pLysS using chorismate as substrate. In outline: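 N-terminally His-tagged chorismate mutase domain of pheA, purified by Ni-chelate and size-exclusion chromatography. Enzyme with inhibitor mixed 1:1 with chorismate. Final concentrations: enzyme 500 nM, chorismate 0–2 mM, inhibitor 0–50 µM. Initial rates read as the 30 s decrease in absorbance at 310 nm, giving Ki and inhibition mode.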

The subject of experiment [13] is Pseudomonas aeruginosa. The experiment can be described thus: Antimicrobial activity against Pseudomonas aeruginosa PAO1 PchE deletion mutant after 24 hrs by microplate reader analysis in presence of 5 uM FeCl3. Format: functional, organism-based. As to conditions: PAO1, 24 h. In outline: as §2
Experiment [14] concerns Pseudomonas aeruginosa. Nature of the experiment: Antimicrobial activity against wild-type Pseudomonas aeruginosa PAO1 after 24 hrs by microplate reader analysis in presence of 200 uM FeCl3. The class given is functional, organism-based. The procedure, abridged:
as §2

Experiment [15] has as its target T2, Salicylate synthetase, Irp9. Nature of the experiment: Competitive inhibition of Yersinia enterocolitica Irp9 using chorismate as substrate. In outline:
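Stopped-flow kinetics at 25 °C in 50 mM Tris pH 7.5, 10 mM MgCl2, 10% glycerol. Final Irp9 was 100 nM, chorismate 0–40 µM and inhibitor 0–10 µM. Enzyme plus inhibitor was mixed with chorismate. Initial velocities came from the rise in salicylate fluorescence (ex 310 nm, 360 nm cutoff filter) over 30 s. Ki and inhibition mode were derived from these rates.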

A word on the IC50: it is the concentration at which inhibition is half-maximal. Usually Ki stands for the dissociation constant of the complex between target and ligand, obtained from inhibition or displacement. One may read the EC50 as the concentration at which the effect is half-maximal.

For `O=c1oc2cc(Br)c(O)c(Br)c2s1`, the IC50 was 10 µM in [1], 10 µM in [2] and 120 µM in experiment [3].

For `O=C(O)c1cccc(S(=O)(=O)Nc2ccccc2C(=O)O)c1`, the IC50 was 0.22 µM in experiment [1]; “Not Active” in experiment [4]; 0.25 µM in experiment [2]; “Not Active” in experiment [5]; 170 µM in experiment [3].

For `O=C(O)C1CC2(C(=O)O)C=CC(O)C(C2)O1` (configuration not stated), the Ki in [6] came to 2 µM. For the same compound, in the experiment with Escherichia coli, the Ratio was 0.008.

Take `O=P(O)(O)C12CC3CC(CC(C3)C1)C2`: in [6], the Ki is over 5000 µM.

For the compound `COC(=O)Oc1c([N+](=O)[O-])cc2oc(=O)sc2c1[N+](=O)[O-]`, the EC50 was over 5000 µM in the experiment with Pseudomonas aeruginosa [7]; 2300 µM in the experiment on Yersinia enterocolitica; “Not Active” in the experiment with Pseudomonas aeruginosa [9]; over 5000 µM in the experiment with Pseudomonas aeruginosa [10]; “Not Active” with Pseudomonas aeruginosa [11]; over 5000 µM in the experiment on Pseudomonas aeruginosa [13]. Moreover, in the experiment on Pseudomonas aeruginosa [14], the EC50 result is on record as “Not Active”. In addition, the Ki in [8] stood at 0.35 µM; in experiment [12] it was 40 µM; in experiment [15] it was 0.8 µM. Further, the IC50 in [1] amounted to 0.53 µM; in experiment [2], 0.87 µM; in experiment [3], 32 µM.

With `COC(=O)Oc1c(Cl)cc2oc(=O)sc2c1[N+](=O)[O-]`, the IC50 in experiment [1] was 1.8 µM; in experiment [2] it was 3.3 µM; in experiment [5], “Not Active”; in experiment [3], 45 µM.

On to `O=C(O)c1cc(S(=O)(=O)Nc2ccccc2C(=O)O)ccc1Br`, for which the IC50 is 0.094 µM in [1]; “Not Active” in experiment [4]; 0.24 µM in experiment [2]; “Not Active” in [5]; 200 µM in experiment [3].

Regarding `O=C1S/C(=C/c2cc([N+](=O)[O-])cc([N+](=O)[O-])c2O)C(=O)N1c1ccccc1`, the IC50 was 1.4 µM in [1], 1.4 µM in [2], “Not Active” in [5] and 85 µM in [3].
